For assay [1], the target named is T1, Endothelin-converting enzyme 1 (Homo sapiens, UniProt P42892).
T1 sequence (P42892 whole entry): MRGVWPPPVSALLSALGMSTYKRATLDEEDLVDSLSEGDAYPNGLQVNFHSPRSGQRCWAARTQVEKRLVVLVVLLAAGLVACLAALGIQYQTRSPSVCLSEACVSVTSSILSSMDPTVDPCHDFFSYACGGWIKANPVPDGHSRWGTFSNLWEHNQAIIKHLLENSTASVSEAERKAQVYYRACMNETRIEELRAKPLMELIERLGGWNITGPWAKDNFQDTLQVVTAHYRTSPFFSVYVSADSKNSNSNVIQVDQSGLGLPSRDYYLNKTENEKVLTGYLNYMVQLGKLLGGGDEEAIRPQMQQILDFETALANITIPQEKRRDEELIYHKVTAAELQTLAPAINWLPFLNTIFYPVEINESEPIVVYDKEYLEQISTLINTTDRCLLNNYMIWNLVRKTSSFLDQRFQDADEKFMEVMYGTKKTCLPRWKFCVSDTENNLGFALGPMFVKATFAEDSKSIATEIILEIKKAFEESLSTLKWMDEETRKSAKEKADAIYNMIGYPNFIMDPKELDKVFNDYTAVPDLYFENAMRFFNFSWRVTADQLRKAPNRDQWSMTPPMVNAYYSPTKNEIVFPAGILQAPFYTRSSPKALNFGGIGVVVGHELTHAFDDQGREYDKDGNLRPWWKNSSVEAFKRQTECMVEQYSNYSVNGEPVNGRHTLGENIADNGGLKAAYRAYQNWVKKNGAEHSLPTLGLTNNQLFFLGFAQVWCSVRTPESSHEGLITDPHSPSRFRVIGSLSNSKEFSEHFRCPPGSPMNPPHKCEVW
The assay is described as follows: In Vitro inhibition of recombinant human endothelin converting enzyme-1. In short, it runs like this: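 Enzyme was human recombinant ECE-1a from membranes of CHO cells expressing it. The IC50 was determined by the assay method of earlier work.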

The target of another assay is T2, Neprilysin (Rattus norvegicus, UniProt P07861).
T2 sequence (P07861 whole entry): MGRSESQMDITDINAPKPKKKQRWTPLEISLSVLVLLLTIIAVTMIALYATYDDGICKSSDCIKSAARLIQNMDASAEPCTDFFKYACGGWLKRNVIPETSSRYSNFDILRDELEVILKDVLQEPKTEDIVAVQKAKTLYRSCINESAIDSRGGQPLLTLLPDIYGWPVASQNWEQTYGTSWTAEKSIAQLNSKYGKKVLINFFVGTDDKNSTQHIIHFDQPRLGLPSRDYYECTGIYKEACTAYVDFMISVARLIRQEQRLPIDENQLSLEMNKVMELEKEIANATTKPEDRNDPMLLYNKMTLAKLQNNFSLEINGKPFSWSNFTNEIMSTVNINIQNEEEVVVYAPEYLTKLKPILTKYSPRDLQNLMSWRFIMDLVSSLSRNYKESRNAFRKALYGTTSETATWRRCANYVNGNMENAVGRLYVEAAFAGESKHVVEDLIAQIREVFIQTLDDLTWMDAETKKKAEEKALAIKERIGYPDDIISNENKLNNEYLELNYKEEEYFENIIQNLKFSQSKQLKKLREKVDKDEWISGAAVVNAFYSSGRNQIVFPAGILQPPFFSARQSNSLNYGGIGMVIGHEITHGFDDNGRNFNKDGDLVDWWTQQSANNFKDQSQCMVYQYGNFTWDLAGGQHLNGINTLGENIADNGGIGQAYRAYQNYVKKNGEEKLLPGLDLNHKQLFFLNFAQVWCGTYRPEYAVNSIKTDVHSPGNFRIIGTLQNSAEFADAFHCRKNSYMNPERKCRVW
The assay is described as follows: In vitro inhibition of rat neutral endopeptidase.

A short description of assay [2]: Selectivity ratio of IC50 NEP/IC50 ECE. In short, it runs like this:
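ECE selectivity was the ratio of IC50 against rat kidney cortex NEP 24.11 to IC50 against CHO-membrane human recombinant ECE-1a.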

Assay [3] addresses T3, Endothelin-converting enzyme 1 (Homo sapiens) (UniProt P42892).
T3 sequence (whole entry): T1 sequence (P42892 whole entry)
Nature of the assay: Inhibition of Endothelin-converting enzyme 1 activity at a concentration of 1 uM. In short, it runs like this:
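Human recombinant ECE-1a came from CHO cell membranes. Activity was measured with test compound at 1 µM and expressed as percent inhibition.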

SMILES strings stand for the structures.

The term IC50 denotes the concentration that inhibits the measured activity by half. One may read the inhibition as the drop in the measured response relative to a control, in per cent. A high value points to a response far below the control.

With `COc1ccc(CCC(N[C@@H](Cc2ccc3c(c2)oc2ccccc23)C(=O)O)P(=O)(O)O)cc1OC` (stereo in doubt; 40e') [listing 1 of 2 here], the IC50 in assay [1] was 29 nM; on Neprilysin, greater than 10000 nM.
On to `O=P(O)(O)C(CCc1cccc2ccccc12)N[C@@H](Cc1ccc2c(c1)oc1ccccc12)c1nnn[nH]1` (stereo in doubt; 43b') [listing 1 of 2 here], for which the Selectivity in assay [2] came out at 29. For the same compound, the inhibition in assay [3] is 73%.
Take `COc1cccc(CCC(N[C@@H](Cc2ccc3c(c2)oc2ccccc23)C(=O)O)P(=O)(O)O)c1OC` (stereo in doubt; 40c) [listing 1 of 2 here]: the IC50 in assay [1] turned out to be 19 nM; against Neprilysin, 24000 nM.
`O=C(O)[C@H](Cc1ccc2c(c1)oc1ccccc12)NC(CCc1cccc2ccccc12)P(=O)(O)O` (stereo in doubt; 40b') [listing 1 of 2 here]: the IC50 in assay [1] was determined as 1800 nM.
Turning to `CC(NC(=O)[C@H](Cc1ccc2c(c1)oc1ccccc12)NCP(=O)(O)O)C(=O)O` (some centres undefined), the midpoint of inhibition against Neprilysin, the IC50, lay at 1640 nM. In assay [3], this compound gave an inhibition of 35%.
Take `O=C(O)[C@H](Cc1ccc2c(c1)oc1ccccc12)NC(CCc1cccc2cccnc12)P(=O)(O)O` (stereo in doubt; 40n') [listing 1 of 2 here]: the values for the IC50 (in assay [1]; at Neprilysin) were 200 nM and 48000 nM, respectively.
The compound `CC(C)C[C@H](NC(=O)[C@H](CC#Cc1ccc(F)cc1F)NCP(=O)(O)O)C(=O)N[C@@H](C)C(=O)O` showed an IC50 against Neprilysin of 5800 nM. Moreover, the Selectivity in assay [2] amounted to 725.
Regarding `O=P(O)(O)C(CCc1cccc2ccccc12)N[C@@H](Cc1ccc2c(c1)oc1ccccc12)c1nnn[nH]1` (stereo in doubt; 43a') [listing 1 of 2 here], the Selectivity in assay [2] came out at 81. In assay [3], this compound gave an inhibition of 98%.
Consider `CC(N[C@@H](Cc1ccc2c(c1)oc1ccccc12)C(=O)O)P(=O)(O)O` (stereo in doubt; 40u) [listing 1 of 2 here], for which the IC50 in assay [1] was 96 nM; against Neprilysin, 28000 nM.
`O=P(O)(O)C(CCc1cccc2ccccc12)N[C@@H](Cc1ccc(-c2ccccc2)cc1)c1nnn[nH]1` (some centres undefined): the IC50 against Neprilysin stood at 5 nM. For the same compound, the Selectivity in assay [2] was found to be 0.29.
Compound `CC(C)C[C@H](NC(=O)[C@H](CC#Cc1ccc(F)cc1F)NCP(=O)(O)O)C(=O)O` had an IC50 on Neprilysin of 6700 nM. In addition, the Selectivity in assay [2] amounted to 131.
For the compound `CC(C)C[C@H](NP(=O)(O)O[C@@H]1O[C@@H](C)[C@H](O)[C@@H](O)[C@H]1O)C(=O)N[C@@H](Cc1c[nH]c2ccccc12)C(=O)O` [PHOSPHORAMIDON], the IC50 on Neprilysin turned out to be 30 nM.
As for `NCCCC(N[C@@H](Cc1ccc2c(c1)oc1ccccc12)C(=O)O)P(=O)(O)O` (stereo in doubt; 40r'), the inhibition in assay [3] was determined as 29%.
As for `COc1cc(OC)c(OC)cc1CCC(N[C@@H](Cc1ccc2c(c1)oc1ccccc12)C(=O)O)P(=O)(O)O` (stereo in doubt; 40i'), the Selectivity in assay [2] is greater than 250. The inhibition in assay [3] was 91%.
On to `COc1cccc(CCC(N[C@@H](Cc2ccc3c(c2)oc2ccccc23)C(=O)O)P(=O)(O)O)c1OC` (stereo in doubt; 40d'), for which the Selectivity in assay [2] stood at 58. This compound also came in with an inhibition in assay [3] of 85%.
With `COc1cc(OC)c(OC)cc1CCC(N[C@@H](Cc1ccc2c(c1)oc1ccccc12)C(=O)O)P(=O)(O)O` (stereo in doubt; 40j'), the inhibition in assay [3] came to 38%.
For `COc1ccc(CCC(N[C@@H](Cc2ccc3c(c2)oc2ccccc23)C(=O)O)P(=O)(O)O)c(OC)c1OC` (stereo in doubt; 40k'), in assay [2], the Selectivity worked out at 428. Further, the inhibition in assay [3] was determined as 91%.
Take `COc1cccc(CCC(N[C@@H](Cc2ccc3c(c2)oc2ccccc23)C(=O)O)P(=O)(O)O)c1OC` (stereo in doubt; 40c) [listing 2 of 2 here]: in assay [2], the Selectivity was 1260. The compound further registered an inhibition in assay [3] of 95%.
For `O=P(O)(O)C(CCc1cccc2ccccc12)N[C@@H](Cc1ccc2c(c1)oc1ccccc12)c1nnn[nH]1` (stereo in doubt; 43b') [listing 2 of 2 here], the IC50 turned out to be 440 nM in assay [1] and 13000 nM on Neprilysin.
`COc1ccc(CCC(N[C@@H](Cc2ccc3c(c2)oc2ccccc23)C(=O)O)P(=O)(O)O)cc1OC` (stereo in doubt; 40f ') [listing 1 of 2 here] gave an inhibition in assay [3] of 58%.
As for `CC(N[C@@H](Cc1ccc2c(c1)oc1ccccc12)C(=O)O)P(=O)(O)O` (stereo in doubt; 40v), the Selectivity in assay [2] came to 261. The compound also returned an inhibition in assay [3] of 81%.
Turning to `O=P(O)(O)C(CCc1cccc2ccccc12)N[C@@H](Cc1ccc2c(c1)oc1ccccc12)c1nnn[nH]1` (stereo in doubt; 43a') [listing 2 of 2 here], the values for the IC50 (in assay [1]; against Neprilysin) were 2.6 nM and 210 nM, respectively.
Regarding `NCCCCC(N[C@@H](Cc1ccc2c(c1)oc1ccccc12)C(=O)O)P(=O)(O)O` (stereo in doubt; 40o'), the Selectivity in assay [2] was greater than 1030. The inhibition in assay [3] is 84%.
Take `O=C(O)[C@H](Cc1ccc2c(c1)oc1ccccc12)NC(CCc1cccc2cccnc12)P(=O)(O)O` (stereo in doubt; 40m'): the Selectivity in assay [2] was 4210. The same compound gave an inhibition in assay [3] of 94%.
On to `O=P(O)(O)CN[C@@H](CC#Cc1ccccc1F)c1nnn[nH]1`, for which the IC50 against Neprilysin stood at 14 nM. In addition, in assay [2], the Selectivity turned out to be 0.1.
Take `O=C(O)[C@H](Cc1ccc2c(c1)oc1ccccc12)NC(CCc1cccc2cccnc12)P(=O)(O)O` (stereo in doubt; 40n') [listing 2 of 2 here]: the Selectivity in assay [2] was found to be 240. For the same compound, the inhibition in assay [3] is 78%.
Compound `O=C(O)CNC(=O)[C@H](Cc1ccc2c(c1)oc1ccccc12)NCP(=O)(O)O` came in with an IC50 against Neprilysin greater than 10000 nM. The compound further registered an inhibition in assay [3] of 43%.
As to `COc1ccc(CCC(N[C@@H](Cc2ccc3c(c2)oc2ccccc23)C(=O)O)P(=O)(O)O)cc1OC` (stereo in doubt; 40f ') [listing 2 of 2 here], the IC50 in assay [1] came to 890 nM.
Consider `NCCCCC(N[C@@H](Cc1ccc2c(c1)oc1ccccc12)C(=O)O)P(=O)(O)O` (stereo in doubt; 40p'), for which the inhibition in assay [3] amounted to 19%.
On to `COc1ccc(CCC(N[C@@H](Cc2ccc3c(c2)oc2ccccc23)C(=O)O)P(=O)(O)O)cc1OC` (stereo in doubt; 40e') [listing 2 of 2 here], for which, in assay [2], the Selectivity is greater than 345. In addition, the inhibition in assay [3] is 93%.
For `CC(N[C@@H](Cc1ccc2c(c1)oc1ccccc12)C(=O)O)P(=O)(O)O` (stereo in doubt; 40u) [listing 2 of 2 here] the same measures were 292 and 88%.
`O=C(O)[C@H](Cc1ccc2c(c1)oc1ccccc12)NC(CCc1cccc2ccccc12)P(=O)(O)O` (stereo in doubt; 40b') [listing 2 of 2 here] had an inhibition in assay [3] of 34%.
As to `O=C(O)[C@H](Cc1ccc2c(c1)oc1ccccc12)NC(CCc1cccc2ccccc12)P(=O)(O)O` (stereo in doubt; 40a'), in assay [2], the Selectivity came to 574. In assay [3], this compound displayed an inhibition of 95%.
Take `O=C(NCCc1ccccc1)[C@H](Cc1ccc2c(c1)oc1ccccc12)NCP(=O)(O)O`: the inhibition in assay [3] turned out to be 29%.
Turning to `COc1ccc(CCC(N[C@@H](Cc2ccc3c(c2)oc2ccccc23)C(=O)O)P(=O)(O)O)c(OC)c1OC` (stereo in doubt; 40l') [listing 1 of 2 here], the IC50 in assay [1] was 520 nM.
Regarding `O=C(O)CNC(=O)C(CS)Cc1ccccc1` (centres undefined) [THIORPHAN], in assay [1], the IC50 was greater than 100000 nM.
`COc1ccc(CCC(N[C@@H](Cc2ccc3c(c2)oc2ccccc23)C(=O)O)P(=O)(O)O)c(OC)c1OC` (stereo in doubt; 40l') [listing 2 of 2 here] displayed an inhibition in assay [3] of 64%.
In assay [3], `NCCCC(N[C@@H](Cc1ccc2c(c1)oc1ccccc12)C(=O)O)P(=O)(O)O` (stereo in doubt; 40q') showed an inhibition of 73%.
`O=C(NCCc1ccc(-c2ccccc2)cc1)[C@H](Cc1ccc2c(c1)oc1ccccc12)NCP(=O)(O)O` came in with an inhibition in assay [3] of 5%.

(Values after ChEMBL document CHEMBL1133584, “Potent and selective non-peptidic inhibitors of endothelin-converting enzyme-1 with sustained duration of action” (J Med Chem, 2000).)
